Data taken from ChEMBL document CHEMBL1141268, “Glycogen synthase kinase-3 (GSK-3) inhibitory activity and structure-activity relationship (SAR) studies of the manzamine alkaloids. Potential for Alzheimer's disease” (J Nat Prod, 2007).
pIC50: −log10 of the molar value. Calls of active or inactive are those of the source. The calls are words filed in the database; no cut-off is given here.

Columns and labels:
[1] = target: T1, Glycogen synthase kinase-3 beta (Homo sapiens, UniProt P49841); test: Inhibition of human recombinant GSKbeta at 25 uM
Summary of the method: (§1)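 Recombinant human GSK-3β in 11 mM MOPS pH 7.4, 0.2 mM EDTA, 1.25 mM EGTA, 26.25 mM MgCl2, 0.25 mM orthovanadate. Substrate was 62.5 µM GS-2 peptide, with γ-[33P]ATP plus unlabeled ATP at 12.5 µM final. Reaction ran 30 min at 30 °C. Aliquots were spotted on P81 phosphocellulose, washed and scintillation-counted. IC50 came from nonlinear regression of inhibition curves.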
Target sequence in this assay (P49841 whole entry, looked up): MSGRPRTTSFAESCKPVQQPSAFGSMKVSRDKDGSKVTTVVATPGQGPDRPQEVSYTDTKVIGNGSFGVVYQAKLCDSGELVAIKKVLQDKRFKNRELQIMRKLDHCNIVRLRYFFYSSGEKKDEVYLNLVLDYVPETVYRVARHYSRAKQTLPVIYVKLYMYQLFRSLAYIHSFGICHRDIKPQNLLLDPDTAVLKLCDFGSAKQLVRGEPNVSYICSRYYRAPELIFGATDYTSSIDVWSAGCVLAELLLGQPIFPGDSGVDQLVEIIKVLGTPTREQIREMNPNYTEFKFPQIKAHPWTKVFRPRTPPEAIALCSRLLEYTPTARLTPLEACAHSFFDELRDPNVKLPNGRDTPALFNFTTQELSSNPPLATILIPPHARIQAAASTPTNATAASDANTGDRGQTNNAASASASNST

[2] = target: T1, Glycogen synthase kinase-3 beta; test: Inhibition of human recombinant GSKbeta; summary of the method: as §1
Target sequence in this assay (P49841 whole entry): as the sequence (P49841 whole entry, looked up) above

[3] = Inhibition of recombinant MAPK
Summary of the method: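 ERK1 (recombinant MAP kinase) in ADBI buffer (20 mM MOPS pH 7.2, 25 mM β-glycerol phosphate, 5 mM EGTA, 1 mM sodium orthovanadate) with 10 µg myelin basic protein as substrate. ATP at 20 µM final. Incubated 15 min; otherwise as the GSK-3β radiometric P81 filter assay.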

[4] = Inhibition of recombinant PKA
Summary of the method: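 Recombinant PKA catalytic subunit in ADBI buffer with Kemptide substrate and 35 µM unlabeled ATP. Incubated 20 min; otherwise as the other kinase assays (γ-[33P]ATP, P81 filter binding, scintillation counting).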

[5] = target: Cyclin-dependent kinase 5/CDK5 activator 1 (Homo sapiens, UniProt Q00535); test: Inhibition of human recombinant CDK5/p35; type: protein-complex assay
Cyclin-dependent kinase 5/CDK5 activator 1, sequence (Q00535 whole entry): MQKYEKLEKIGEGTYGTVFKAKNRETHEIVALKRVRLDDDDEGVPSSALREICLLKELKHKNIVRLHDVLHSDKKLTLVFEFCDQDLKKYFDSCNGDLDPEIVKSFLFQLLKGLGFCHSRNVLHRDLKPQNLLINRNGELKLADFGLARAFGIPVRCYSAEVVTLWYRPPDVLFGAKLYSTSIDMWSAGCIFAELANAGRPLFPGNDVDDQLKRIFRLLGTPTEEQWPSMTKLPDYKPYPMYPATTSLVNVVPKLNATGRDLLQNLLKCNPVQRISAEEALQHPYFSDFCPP
Cyclin-dependent kinase 5/CDK5 activator 1, sequence (Q15078 whole entry, further chain): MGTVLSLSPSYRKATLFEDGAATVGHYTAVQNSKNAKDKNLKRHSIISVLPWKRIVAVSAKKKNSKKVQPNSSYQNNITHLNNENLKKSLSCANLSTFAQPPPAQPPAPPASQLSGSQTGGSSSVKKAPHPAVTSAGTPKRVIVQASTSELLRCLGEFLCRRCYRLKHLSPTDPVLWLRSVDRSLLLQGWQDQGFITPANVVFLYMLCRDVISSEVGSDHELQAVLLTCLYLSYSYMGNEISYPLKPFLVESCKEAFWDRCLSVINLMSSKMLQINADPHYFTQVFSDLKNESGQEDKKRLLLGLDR
Summary of the method: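 Human recombinant cdk5-p35 with histone H1 substrate, run as the GSK-3β protocol: 11 mM MOPS pH 7.4, 0.2 mM EDTA, 1.25 mM EGTA, 26.25 mM MgCl2, 0.25 mM sodium orthovanadate, γ-[33P]ATP plus unlabeled ATP (12.5 µM final). Incubated 30 min at 30 °C, spotted on P81 phosphocellulose, washed, scintillation counted. IC50 by nonlinear regression of inhibition curves.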

[6] = target: Glycogen synthase kinase-3 alpha (Homo sapiens) (UniProt P49840); test: Inhibition of recombinant GSKalpha
Glycogen synthase kinase-3 alpha (Homo sapiens), sequence (P49840 2-483 limits assumed): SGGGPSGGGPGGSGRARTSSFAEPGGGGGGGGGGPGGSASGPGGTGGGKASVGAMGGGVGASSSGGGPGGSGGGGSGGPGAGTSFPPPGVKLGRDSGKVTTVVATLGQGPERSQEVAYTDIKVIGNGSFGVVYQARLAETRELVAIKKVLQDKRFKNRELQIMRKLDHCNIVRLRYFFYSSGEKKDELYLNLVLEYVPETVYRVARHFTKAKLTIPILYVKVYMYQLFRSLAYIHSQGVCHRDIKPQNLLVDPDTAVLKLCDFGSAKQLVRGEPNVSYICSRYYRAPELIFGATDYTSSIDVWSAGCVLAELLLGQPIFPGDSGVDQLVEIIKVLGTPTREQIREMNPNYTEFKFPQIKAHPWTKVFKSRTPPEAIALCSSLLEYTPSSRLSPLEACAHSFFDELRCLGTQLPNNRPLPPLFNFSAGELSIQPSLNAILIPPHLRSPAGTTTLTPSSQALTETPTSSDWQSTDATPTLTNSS
Summary of the method: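 Recombinant GSK-3α, run as the GSK-3β radiometric protocol: MOPS pH 7.4 buffer with EDTA, EGTA, MgCl2 and orthovanadate, plus γ-[33P]ATP. GS-2 peptide at 20 µM final and ATP at 26 µM. Incubated 12 min, then P81 filter binding and scintillation counting. IC50 by nonlinear regression.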

[7] = target: Cyclin-dependent kinase 1 (Homo sapiens) (UniProt P06493); test: Inhibition of recombinant CDK1
Cyclin-dependent kinase 1 (Homo sapiens), sequence (P06493 whole entry, looked up): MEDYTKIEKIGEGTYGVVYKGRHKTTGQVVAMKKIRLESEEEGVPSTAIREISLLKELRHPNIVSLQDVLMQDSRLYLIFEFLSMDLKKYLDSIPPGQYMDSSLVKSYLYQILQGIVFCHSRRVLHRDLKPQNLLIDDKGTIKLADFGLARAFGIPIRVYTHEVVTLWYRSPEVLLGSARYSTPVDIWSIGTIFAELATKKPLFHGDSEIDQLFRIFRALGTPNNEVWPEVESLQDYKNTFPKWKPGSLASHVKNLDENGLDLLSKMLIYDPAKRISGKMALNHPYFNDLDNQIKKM
Summary of the method: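 Recombinant CDK-1 in ADBI buffer (20 mM MOPS pH 7.2, 25 mM β-glycerol phosphate, 5 mM EGTA, 1 mM sodium orthovanadate). Histone H1 substrate at […] and ATP at 22 µM final. Reaction run 15 min at 30 °C.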

SMILES | inhibition [1] [%] | pIC50 [2] | also measured
Oc1cccc2c1[nH]c1c(C3=C[C@@]4(O)CCCCCCCCN5CCC3[C@]3(C[C@@H]6CCCCCCN6[C@H]34)C5)nccc12 (stereo not given in full) | 29 | – | –
CCCCCCCCCCCCn1c2ccccc2c2ccnc(C3=C[C@@]4(O)CC/C=C\CCCCN5CC[C@@H]3[C@]3(C[C@@H]6/C=C\CCCCN6[C@H]34)C5)c21 | 0 | – | –
O=C1CCCN2[C@@H](CC1)C[C@]13CN4CCCC/C=C\CC[C@](O)(C=C(c5nccc6c5[nH]c5ccccc56)C1CC4)[C@H]23 (stereo not given in full) [MANZAMINE E] | – | 4.60 | –
COc1cccc2c3ccnc(C4=C[C@@]5(O)CC/C=C\CCCCN6CCC4[C@]4(C[C@@H]7/C=C\CCCCN7[C@H]45)C6)c3n(C)c12 (stereo not given in full) | 72.4 | – | –
CCOc1cccc2c3ccnc(C4=C[C@@]5(O)CC/C=C\CCCCN6CCC4[C@]4(C[C@@H]7/C=C\CCCCN7[C@H]45)C6)c3n(CC)c12 (stereo not given in full) [9-N-ETHYL-8-ETHOXY-MANZAMINE A] | 78 | 4.98 | –
O[C@]12C=C(c3nccc4c3[nH]c3ccccc34)C3CCN(CCCC/C=C\CC1)C[C@@]31C[C@]34CC[C@H](CCCN3[C@H]12)O4 (stereo not given in full) | 88.4 | – | –
O[C@]12C=C(c3nccc4c3[nH]c3ccccc34)[C@@H]3CCN(CCCC/C=C\CC1)C[C@@]31C[C@@H]3/C=C\CCCCN3[C@H]12 [MANZAMINE A] | – | 4.99 | Activity [3]: inactive; Activity [4]: inactive; pIC50 [5]: 5.82; Activity [6]: inactive; Activity [7]: inactive
C1=C(c2nccc3c2[nH]c2ccccc23)C2CCN3CCCC/C=C\C/C=C/1[C@@H]1N4CCCC/C=C\[C@H]4C[C@]21C3 (stereo not given in full) [12,13-DEHYDROMANZAMINE A] | 71.2 | 5.27 | –
Oc1ccc2[nH]c3c(C4=C[C@@]5(O)CC/C=C\CCCCN6CCC4[C@]4(C[C@@H]7/C=C\CCCCN7[C@H]45)C6)nccc3c2c1 (stereo not given in full) | 74.3 | 4.78 | –
O[C@]12C=C(c3nccc4c3[nH]c3ccccc34)[C@@H]3CCN(CCCCCCCC1)C[C@@]31C[C@@H]3CCCCCCN3[C@H]12 | 0 | – | –
O=C1CCCN2[C@@H](CC1)C[C@]13CN4CCCC/C=C\CC[C@](O)(C=C(c5nccc6c5[nH]c5c(OS(=O)(=O)c7ccc(Cl)cc7)cccc56)C1CC4)[C@H]23 (stereo not given in full) | 76.7 | 5.14 | –
Oc1cccc2c1[nH]c1c(C3=C[C@@]4(O)CC/C=C\CCCCN5CC[C@@H]3[C@]3(CC6/C=C\CCCCN6[C@H]34)C5)nccc12 (stereo not given in full) | – | 5.32 | –
CC(=O)Oc1cccc2c1[nH]c1c(C3=C/C4=C/C/C=C\CCCCN5CCC3[C@]3(C[C@@H]6/C=C\CCCCN6[C@@H]43)C5)nccc12 (stereo not given in full) [12,13-DEHYDRO-8-O-ACETYLMANZAMINE A] | 79.1 | 5.32 | –
CC(=O)Nc1nc(C)c(S(=O)(=O)Oc2cccc3c2[nH]c2c(C4=C[C@@]5(O)CC/C=C\CCCCN6CCC4[C@]4(C[C@@H]7CCC(=O)CCCN7[C@H]45)C6)nccc23)s1 (stereo not given in full) | 78.8 | 5.07 | –
Cc1ccc(S(=O)(=O)Oc2cccc3c2[nH]c2c(C4=C[C@@]5(O)CC/C=C\CCCCN6CCC4[C@]4(C[C@H]7/C=C\CCCCN7[C@H]45)C6)nccc23)cc1 (stereo not given in full) | 80.4 | – | –
COC(=O)CCCCn1c2ccccc2c2ccnc(C3=C[C@@]4(O)CC/C=C\CCCCN5CCC3[C@]3(C[C@@H]6/C=C\CCCCN6[C@H]34)C5)c21 (stereo not given in full) | 3 | – | –
CC(C)COc1cccc2c3ccnc(C4=C[C@@]5(O)CC/C=C\CCCCN6CCC4[C@]4(C[C@@H]7/C=C\CCCCN7[C@H]45)C6)c3n(CC(C)C)c12 (stereo not given in full) | 24.2 | – | –
O=C1CCCN2[C@@H](CC1)C[C@]13CN4CCCC/C=C\CC[C@](O)(C=C(c5nccc6c5[nH]c5c(OS(=O)(=O)c7ccc(Br)cc7)cccc56)C1CC4)[C@H]23 (stereo not given in full) | 63 | 4.64 | –
